Source: ChEMBL document CHEMBL1139993, “Synthesis of sialic acid derivatives as ligands for the myelin-associated glycoprotein (MAG)” (Bioorg Med Chem, 2007)

Columns and labels:
[1] = biological target: T1, Myelin-associated glycoprotein (Homo sapiens) (UniProt P20916); experiment: Inhibition of MAG N-terminal three domains expressed in CHO cells relative to Gal-beta-(1-3)-GalNAc-OSE; format: cell-based
T1 sequence (whole entry): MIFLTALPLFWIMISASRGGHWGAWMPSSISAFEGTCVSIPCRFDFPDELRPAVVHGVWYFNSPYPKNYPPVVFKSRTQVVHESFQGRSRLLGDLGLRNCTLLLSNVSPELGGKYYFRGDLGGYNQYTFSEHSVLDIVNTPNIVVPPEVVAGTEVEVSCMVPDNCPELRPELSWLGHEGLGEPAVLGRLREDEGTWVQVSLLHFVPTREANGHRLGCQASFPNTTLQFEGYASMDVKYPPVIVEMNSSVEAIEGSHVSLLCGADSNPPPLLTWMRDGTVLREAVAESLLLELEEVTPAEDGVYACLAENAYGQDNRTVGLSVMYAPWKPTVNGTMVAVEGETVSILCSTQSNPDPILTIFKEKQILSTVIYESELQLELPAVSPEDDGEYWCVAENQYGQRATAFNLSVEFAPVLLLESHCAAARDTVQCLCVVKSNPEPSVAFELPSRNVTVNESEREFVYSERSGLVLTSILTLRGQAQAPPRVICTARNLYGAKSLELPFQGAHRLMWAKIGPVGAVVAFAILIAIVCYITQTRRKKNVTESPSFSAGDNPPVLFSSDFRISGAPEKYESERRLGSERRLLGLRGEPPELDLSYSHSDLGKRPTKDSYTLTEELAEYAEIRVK
In short: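 Fc-MAG_d1–3 fusion (N-terminal three MAG domains plus human IgG Fc) was expressed in CHO cells and protein A-agarose purified, then precomplexed with alkaline phosphatase-labelled anti-Fc antibody. It was added to plates with immobilized Neu5Ac plus inhibitor, incubated overnight at 4 °C, and washed. Bound protein was read as initial rate of fluorescein release from fluorescein diphosphate. IC50 was taken from at least eight concentrations.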

[2] = biological target: T1, Myelin-associated glycoprotein (Homo sapiens); experiment: Inhibition of MAG N-terminal three domains expressed in CHO cells at 20 mM

SMILES: COc1ccc(C(=O)NC[C@@H](O)[C@H](O)[C@@H]2O[C@@](OCc3ccccc3)(C(=O)O)C[C@H](O)[C@H]2NC(C)=O)cc1
- Activity [1]: 290

SMILES: CC(=O)N[C@H]1[C@H]([C@@H](O)[C@H](O)COCc2ccccc2)O[C@@](OCc2ccccc2)(C(=O)O)C[C@@H]1O
- Activity [1]: 2.8

SMILES: CC(=O)N[C@H]1[C@H]([C@@H](O)[C@H](O)CNC(=O)c2cccc(Cl)c2)O[C@@](OCc2ccccc2)(C(=O)O)C[C@@H]1O
- Activity [1]: 483

SMILES: CCCCCC(=O)NC[C@@H](O)[C@H](O)[C@@H]1O[C@@](OCc2ccccc2)(C(=O)O)C[C@H](O)[C@H]1NC(C)=O
- Activity [1]: 12

SMILES: CC(=O)N[C@@H]1[C@@H]([C@@H](O)[C@H](O)CNC(=O)c2ccc(C)cc2)O[C@@](OCc2ccccc2)(C(=O)O)C[C@@H]1O
- Activity [1]: 806

SMILES: CC(=O)N[C@H]1[C@@H]([C@H](O)[C@H](O)CNC(=O)c2ccccc2-c2ccccc2)O[C@@](OCc2ccccc2)(C(=O)O)C[C@@H]1O
- Activity [1]: 75

SMILES: CCCC(=O)NC[C@@H](O)[C@H](O)[C@@H]1O[C@@](OCc2ccccc2)(C(=O)O)C[C@H](O)[C@H]1NC(C)=O
- Activity [1]: 8.6

SMILES: CCCCCCCCCC(=O)NC[C@@H](O)[C@H](O)[C@@H]1O[C@@](OCc2ccccc2)(C(=O)O)C[C@H](O)[C@H]1NC(C)=O
- Activity [1]: 12

SMILES: CC(=O)N[C@H]1[C@H]([C@@H](O)[C@H](O)CNC(=O)c2ccc(Cl)cc2)O[C@@](OCc2ccccc2)(C(=O)O)C[C@@H]1O
- Activity [1]: 1070

SMILES: CC(=O)N[C@H]1[C@H]([C@@H](O)[C@H](O)CNC(=O)c2ccc(Cl)c(Cl)c2)O[C@@](OCc2ccccc2)(C(=O)O)C[C@@H]1O
- Activity [1]: 690

SMILES: CC(=O)N[C@H]1[C@H]([C@@H](O)[C@H](O)CNC(=O)c2ccccc2)O[C@@](OCc2ccccc2)(C(=O)O)C[C@@H]1O
- Activity [1]: 690

SMILES: CC(=O)N[C@H]1[C@H]([C@@H](O)[C@H](O)CNC(=O)c2ccc(Cl)cc2Cl)O[C@@](OCc2ccccc2)(C(=O)O)C[C@@H]1O
- Activity [1]: 35

SMILES: CC(=O)N[C@H]1[C@H]([C@@H](O)[C@H](O)CNC(=O)c2cc(=O)[nH]c(=O)[nH]2)O[C@@](OCc2ccccc2)(C(=O)O)C[C@@H]1O
- Activity [1]: 6.7

SMILES: CC(=O)N[C@H]1[C@H]([C@@H](O)[C@H](O)CO)O[C@](OCc2ccccc2)(C(=O)O)C[C@@H]1O
- inhibition [2]: < 50%

SMILES: CC(=O)N[C@H]1[C@H]([C@@H](O)[C@H](O)CO)O[C@@](OCc2ccccc2)(C(=O)O)C[C@@H]1O
- Activity [1]: 0.62

SMILES: CC(=O)N[C@H]1[C@H]([C@@H](O)[C@H](O)CN=[N+]=[N-])O[C@@](OCc2ccccc2)(C(=O)O)C[C@@H]1O
- Activity [1]: 0.05

SMILES: CC(=O)N[C@H]1[C@H]([C@@H](O)[C@H](O)CNC(=O)c2ccc([N+](=O)[O-])cc2)O[C@@](OCc2ccccc2)(C(=O)O)C[C@@H]1O
- Activity [1]: 414

SMILES: CC(=O)N[C@H]1[C@H]([C@@H](O)[C@H](O)CNC(=O)c2ccc(C(F)(F)F)cc2)O[C@@](OCc2ccccc2)(C(=O)O)C[C@@H]1O
- Activity [1]: 207

SMILES: CC(=O)N[C@H]1[C@@H]([C@H](O)[C@H](O)CNC(=O)c2ccc(-c3ccccc3)cc2)O[C@@](OCc2ccccc2)(C(=O)O)C[C@@H]1O
- Activity [1]: 191
